Data reported in ChEMBL document CHEMBL4422620, “Synthesis of novel morpholine, thiomorpholine and N-substituted piperazine coupled 2-(thiophen-2-yl)dihydroquinolines as potent inhibitors of Mycobacterium tuberculosis” (Eur J Med Chem, 2019).
In brackets after ≈: the same amount, converted by molar mass.

Assays:
[1] = tested on: Mycobacterium tuberculosis; test: Antitubercular activity against Mycobacterium tuberculosis H37Rv after 7 days by Alamar blue assay; assay type: functional; conditions: 168 h
Method in brief: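 M. tuberculosis H37Rv inoculum from fresh LJ medium resuspended in 7H9-S (7H9 broth, 0.1% casitone, 0.5% glycerol, OADC), adjusted to McFarland No. 1, diluted 1:20. Serial two-fold drug dilutions in 7H9-S, with growth and sterile controls. Incubated at 37°C in normal atmosphere for 7 days, then Alamar blue added and plates re-incubated overnight. MIC was the lowest concentration fully inhibiting growth.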

[2] = Cytotoxicity against human HEK293T cells assessed as inhibition of cell growth at 50 ug/ml after 72 hrs by MTT assay relative to control; assay type: cell-based, HEK-293T; conditions: read-out: GI
Method in brief: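 HEK-293T cells exposed to compounds at 50 μg/mL for 72 h. Viability was read as cellular conversion of MTT to formazan and expressed as percentage inhibition.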

SMILES | MIC [1] | inhibition at 72 h, 50 ug/ml [2]
ClC1=C(CN2CCN(c3ccccc3)CC2)CCc2nc(-c3cccs3)ccc21 | 25 µg/mL (≈ 59.2 µM) | –
ClC1=C(CN2CCSCC2)CCc2nc(-c3cccs3)ccc21 | 25 µg/mL (≈ 68.9 µM) | –
NNC(=O)c1ccncc1 [ISONIAZID] | 0.1 µg/mL (≈ 0.729 µM) | –
O=C(C1CC1)N1CCN(CC2=C(Cl)c3ccc(-c4cccs4)nc3CC2)CC1 | 3.12 µg/mL (≈ 7.55 µM) | 28.9%
Cc1ccccc1N1CCN(CC2=C(Cl)c3ccc(-c4cccs4)nc3CC2)CC1 | 25 µg/mL (≈ 57.3 µM) | –
ClC1=C(CN2CCN(Cc3ccccc3)CC2)CCc2nc(-c3cccs3)ccc21 | 1.56 µg/mL (≈ 3.58 µM) | 19.9%
CC(=O)c1ccc(N2CCN(CC3=C(Cl)c4ccc(-c5cccs5)nc4CC3)CC2)cc1 | 25 µg/mL (≈ 53.9 µM) | –
CO[C@H]1/C=C/O[C@@]2(C)Oc3c(C)c(O)c4c(O)c(c(/C=N/N5CCN(C)CC5)c(O)c4c3C2=O)NC(=O)/C(C)=C\C=C\[C@H](C)[C@H](O)[C@@H](C)[C@@H](O)[C@@H](C)[C@H](OC(C)=O)[C@@H]1C [RIFAMPIN] | 0.2 µg/mL (≈ 0.243 µM) | –
ClC1=C(CN2CCOCC2)CCc2nc(-c3cccs3)ccc21 | 6.25 µg/mL (≈ 18 µM) | 34%
Fc1ccccc1N1CCN(CC2=C(Cl)c3ccc(-c4cccs4)nc3CC2)CC1 | 6.25 µg/mL (≈ 14.2 µM) | 32.6%
ClC1=C(CN2CCN(Cc3ccc4c(c3)OCO4)CC2)CCc2nc(-c3cccs3)ccc21 | 25 µg/mL (≈ 52.1 µM) | –
ClC1=C(CN2CCN(Cc3ccc(Cl)cc3)CC2)CCc2nc(-c3cccs3)ccc21 | 12.5 µg/mL (≈ 26.6 µM) | –
CC[C@@H](CO)NCCN[C@@H](CC)CO [ETHAMBUTOL] | 3.13 µg/mL (≈ 15.3 µM) | –
ClC1=C(CN2CCN(c3ccc(Cl)cc3)CC2)CCc2nc(-c3cccs3)ccc21 | 25 µg/mL (≈ 54.8 µM) | –
COc1ccccc1N1CCN(CC2=C(Cl)c3ccc(-c4cccs4)nc3CC2)CC1 | 6.25 µg/mL (≈ 13.8 µM) | 36.7%
ClC1=C(CN2CCN(c3ccccn3)CC2)CCc2nc(-c3cccs3)ccc21 | 1.56 µg/mL (≈ 3.69 µM) | 20.1%
ClC1=C(CN2CCN(CC3OCCO3)CC2)CCc2nc(-c3cccs3)ccc21 | 12.5 µg/mL (≈ 28.9 µM) | –
CC(C)(C)OC(=O)N1CCN(CC2=C(Cl)c3ccc(-c4cccs4)nc3CC2)CC1 | 25 µg/mL (≈ 56.1 µM) | –
FC(F)(F)c1ccc(N2CCN(CC3=C(Cl)c4ccc(-c5cccs5)nc4CC3)CC2)cc1 | 25 µg/mL (≈ 51 µM) | –
O=C(O)c1cn(C2CC2)c2cc(N3CCNCC3)c(F)cc2c1=O [CIPROFLOXACIN] | 1.56 µg/mL (≈ 4.71 µM) | –
